{"source": "paper PMC3920952", "about": "(Cell Death & Disease, 2013)", "molecules": {"B1": {"name": "HGS-ETR2: agonistic anti-TRAIL-R2 antibody used as a positive control for apoptotic cell death (antibody, chains of the INN, looked up, V domains shown)", "VH": "EVQLVQSGGGVERPGGSLRLSCAASGFTFDDYGMSWVRQAPGKGLEWVSGINWNGGSTGYADSVKGRVTISRDNAKNSLYLQMNSLRAEDTAVYYCAKILGAGRGWYFDLWGKGTTVTVSS", "VL": "SSELTQDPAVSVALGQTVRITCQGDSLRSYYASWYQQKPGQAPVLVIYGKNNRPSGIPDRFSGSSSGNTASLTITGAQAEDEADYYCNSRDSSGNHVVFGGGTKLTVL"}}, "key": {"[1]": {"system": "Jurkat cells", "experiment": "Cell death by propidium iodide staining and flow cytometry", "format": "cell-based", "settings": "15 μM, 18 h, 0.5% FBS; mean of three independent experiments", "how_it_was_run": "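Cells seeded at 4×10^5/ml in medium with 0.5% FBS and exposed for 18 h to TAT-fused truncated test peptides (15 μM) or TAT alone. Cells were washed in PBS and resuspended in PI solution (50 μg/ml PI, 0.1% sodium citrate, 0.1% Triton X-100). Flow cytometry gave the sub-G1 fraction. Mean ± S.D. of three independent experiments; two-tailed Student's t-test versus TAT.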"}, "[2]": {"system": "Jurkat cells", "experiment": "ATP-based cell viability assay", "how_it_was_run": "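Jurkat cells (RPMI, 10% FBS, 1.5 mmol/l L-glutamine) seeded in half-surface 96-well plates. Treated overnight/18 h with test peptide, TAT-only peptide or vehicle under low serum (0.5–5% FBS). Single-concentration runs used 15 μM. ATP measured by CellTiter-Glo luminescence and expressed as % of vehicle-treated control. Single-concentration values are mean ± S.D. of four independent experiments.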"}, "[3]": {"system": "K562 cells", "experiment": "Trypan blue exclusion assay", "format": "cell-based", "settings": "20 μM, 15-min treatment", "how_it_was_run": "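K562 cells were exposed to 20 μM test peptide or TAT in medium with 0.5% FBS, either over a time course (minutes) or for 18 h. Cells in suspension were mixed 1:1 with 0.4% Trypan blue. Viable (dye-negative) cells were counted on an automated cell counter. Values are mean ± S.D.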"}, "[4]": {"experiment": "Particle size by dynamic light scattering", "format": "physicochemical", "settings": "PBS pH 7.4, 25 °C", "how_it_was_run": "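Test peptide at 60 μM in PBS, pH 7.4, at 25 °C was filtered and degassed, then scanned in a 1-mm path quartz cuvette. 90° light scattering was recorded for 3 min. Particle radius was derived by CONTIN analysis of the DLS data.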"}, "[5]": {"system": "Jurkat cells", "experiment": "Trypan blue exclusion assay", "format": "cell-based", "how_it_was_run": "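Jurkat cells cultured in 96-well plates and treated with TAT or test peptide overnight (10–15 μM range). In the caspase-inhibitor arm, cells were preincubated 30 min with zVAD-fmk or vehicle, then treated 17 h (TAT 10 μM). Suspended cells were mixed 1:1 with 0.4% Trypan blue, and viable cells were counted on a TC10 automated counter.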"}, "[6]": {"experiment": "Tolerability in xenograft-bearing mice", "format": "in vivo, nu/nu mice", "settings": "mice treated for 18 days, 2.0 and 8.0 mg/kg daily i.p.", "how_it_was_run": "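HCT116 cells (1×10^6) injected s.c. into the right flank of 7–8-week-old female nu/nu mice. After 1 week, mice were randomized into four groups of eight. Groups received daily i.p. test peptide (2.0 or 8.0 mg/kg) or TAT (1.3 or 5.3 mg/kg) for 18 days. Body weight was monitored. Liver, brain, heart, lung and spleen sections were assessed by H&E staining.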"}}, "data": [{"molecule": "CTADMS [killerFLIP-C]", "values": [{"measurement": "cell death (PI staining)", "setting": "[1]", "value": 14.6, "unit": "%"}]}, {"molecule": "FALFCTSW [scrambled killerFLIP-E]", "values": [{"measurement": "relative ATP levels compared with vehicle-treated cells", "setting": "[2]; 18 h, comparison with scrambled variant (Figure 4c), concentration not given", "value": 12.7, "unit": "%"}]}, {"molecule": "YGRKKRRQRRR [TAT, reference compound]", "values": [{"measurement": "Trypan blue-negative cells", "setting": "[3]", "value": 83, "unit": "%"}, {"measurement": "self-assembly into micelles in aqueous solution (DLS)", "setting": "[4]", "value": "does not"}, {"measurement": "cells excluding Trypan blue", "setting": "[5]; 10 μM TAT, 17 h, no zVAD-fmk", "value": 78, "unit": "%"}, {"measurement": "cell death (Trypan blue exclusion)", "setting": "[5]; 10 μM, 17 h", "value": "did not induce cell death"}, {"measurement": "Trypan blue-negative cells", "setting": "[5]; 20 μM, 15-min treatment", "value": 75.2, "unit": "%"}]}, {"molecule": "YGRKKRRQRRRREADFFWSLCTADMS [killerFLIP]", "values": [{"measurement": "effect on cell viability (relative ATP levels)", "setting": "[2]; overnight treatment, various concentrations, low serum (0.5–5% FBS)", "value": "concentration-dependent decrease in cell viability"}, {"measurement": "cell death, share of Jurkat cells (Trypan blue exclusion)", "setting": "[5]; 10–15 μM, overnight", "value": "~50", "unit": "%"}, {"measurement": "tolerability", "setting": "[6]", "value": "generally well tolerated"}]}, {"molecule": "B1", "values": [{"measurement": "Trypan blue-negative cells", "setting": "[5]; HGS-ETR2 1 μg/ml, 17 h, after 30 min pre-treatment with 20 μM zVAD-fmk", "value": 70, "unit": "%"}, {"measurement": "Trypan blue-negative cells", "setting": "[5]; HGS-ETR2 1 μg/ml, 17 h, no zVAD-fmk", "value": 11, "unit": "%"}]}]}
